According to ChEMBL document CHEMBL1156720, “Synthesis and antimicrobial activity of dermaseptin S1 analogues” (Bioorg Med Chem, 2008):
≈ marks a conversion by molar mass, not a printed value. Where “and” joins values, the source holds several entries; their conditions need not be identical. Identical values can stand only once. Square brackets hold non-standard residues; d marks the D form. Peptide text beside a SMILES is read from it. 1Nal = N[C@@H](Cc1cccc2ccccc12)C(=O)O; 2Nal = N[C@@H](Cc1ccc2ccccc2c1)C(=O)O; hPhe = N[C@@H](CCc1ccccc1)C(=O)O

Legend:
[1] = test system: Staphylococcus aureus; assay: Antibacterial activity against Staphylococcus aureus Cowan 1 NCTC 8530 after 24 hrs by microdilution serial twofold assay; type: functional; details: Cowan 1, 24 h
Procedure, shortened: (§1)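 Bacteria grown in static culture at 37 °C in Mueller Hinton broth and diluted to 5 × 10⁵ CFU/mL. Peptides were tested by twofold serial microdilution starting from 100 μg/mL, with peptide-free control wells. The MIC was the lowest concentration with no rise in turbidity after overnight incubation at 37 °C. Values are means of at least two independent experiments run in duplicate.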

[2] = test system: Escherichia coli; assay: Antibacterial activity against Escherichia coli HB101 after 24 hrs by microdilution serial twofold assay; type: functional; details: HB101, 24 h; procedure, shortened: as §1
[3] = test system: Pseudomonas aeruginosa; assay: Antibacterial activity against Pseudomonas aeruginosa ATCC 15442 after 24 hrs by microdilution serial twofold assay; type: functional; details: ATCC 15442, 24 h
[4] = test system: Pseudomonas aeruginosa; assay: Antibacterial activity against multi drug-resistant Pseudomonas aeruginosa after 24 hrs by microdilution serial twofold assay; type: functional
Procedure, shortened: (§2)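 Mueller Hinton Broth cultures grown statically at 37 °C and diluted to 5 × 10⁵ CFU/mL. Twofold serial microdilution from 100 μg/mL peptide, final volume 200 μL, with peptide-free controls. MIC is the lowest concentration with no turbidity increase after overnight incubation at 37 °C. Means come from at least two independent experiments run in duplicate.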

[5] = test system: Burkholderia cepacia; assay: Antibacterial activity against Burkholderia cepacia 6/06 after 24 hrs by microdilution serial twofold assay; type: functional; procedure, shortened: as §1
[6] = test system: Candida albicans; assay: Antifungal activity against wild type Candida albicans by broth microdilution method; type: functional
Procedure, shortened: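 Wild-strain yeast was tested in triplicate by broth microdilution following NCCLS recommendations. The MIC was the lowest peptide concentration with no increase in turbidity after overnight incubation at 37 °C.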

[7] = test system: Staphylococcus aureus; assay: Antibacterial activity against Staphylococcus aureus ATCC 6538P after 24 hrs by microdilution serial twofold assay; type: functional
[8] = test system: Escherichia coli; assay: Antibacterial activity against Escherichia coli HB101 after 3 hrs by microdilution serial twofold assay; type: functional; details: HB101, 3 h, read-out: LD50 (the source's name)
Procedure, shortened: (§3)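 Mueller Hinton Broth static cultures grown at 37 °C and diluted to 5 × 10⁵ CFU/mL. Peptides were tested by twofold serial microdilution starting from 100 μg/mL in a final volume of 200 μL, with peptide-free controls. After 3 h incubation, cultures were serially 10-fold diluted in PBS and plated on Mueller Hinton Agar. Counts were taken after 24 h at 37 °C. Value is the dose giving 50% bacterial lethality.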

[9] = test system: Staphylococcus aureus; assay: Antibacterial activity against multi drug-resistant Staphylococcus aureus after 24 hrs by microdilution serial twofold assay; type: functional; procedure, shortened: as §2
[10] = test system: Stenotrophomonas maltophilia; assay: Antibacterial activity against Stenotrophomonas maltophilia FC after 24 hrs by microdilution serial twofold assay; type: functional; procedure, shortened: as §1
[11] = test system: Staphylococcus aureus; assay: Antibacterial activity against Staphylococcus aureus Cowan 1 NCTC 8530 after 3 hrs by microdilution serial twofold assay; type: functional; details: Cowan 1, 3 h, read-out: LD50 (the source's name); procedure, shortened: as §3
[12] = test system: Bacillus subtilis; assay: Antibacterial activity against Bacillus subtilis ATCC 9466 after 24 hrs by microdilution serial twofold assay; type: functional; details: ATCC 9466, 24 h
[13] = Toxicity assessed as hemolytic activity in human red blood cells after 30 mins; type: cell-based, Erythrocyte; details: read-out: HD50
Procedure, shortened: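 Serially diluted peptides were incubated with 10⁸ washed human RBC (100 µL) for 30 min at 37 °C with agitation. After centrifugation at 900g for 10 min, haemoglobin in the supernatant was read at 550 nm. Distilled water gave maximal lysis. HC₅₀ is the mean from at least two independent experiments run in triplicate.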

[14] = test system: Leishmania major; assay: Antileishmanial activity against Leishmania major MHOM/IL/67/JERICHO-2 after 24 hrs by dye exclusion method; type: functional
Procedure, shortened: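 Promastigotes were grown at 25 °C in medium 199 with 20% heat-inactivated FCS, penicillin/streptomycin, L-glutamine, HEPES, adenine, hemin and biotin. They were resuspended at 5 × 10⁵ viable cells/mL and exposed to serial peptide dilutions at 25 °C with agitation. Viability was counted by trypan blue exclusion in a haemocytometer.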

[15] = test system: Leishmania major; assay: Antileishmanial activity against Leishmania major MHOM/IL/67/JERICHO-2 assessed as protozoal viability after 24 hrs by dye exclusion method; type: functional
Procedure, shortened: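 Promastigotes grown at 25 °C in supplemented medium 199 containing 20% heat-inactivated FCS, then resuspended at 5 × 10⁵ viable/mL with serially diluted peptides. After 24 h at 25 °C with agitation, viable cells were counted by haemocytometer using trypan blue exclusion. LC₅₀ is the 50% survival reduction versus an untreated culture, fitted by nonlinear regression. Run in triplicate.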

Row | Compound | MIC [1] | MIC [2] | MIC [3] | MIC [4] | MIC [5] | MIC [6] | MIC [7] | LC50 [8] | MIC [9] | MIC [10] | LC50 [11] | MIC [12] | HC50 at 0.5 h [13] | MIC [14] | LC50 [15]
1 | CSCC[C@H](NC(=O)[C@@H](NC(=O)CNC(=O)[C@H](CC(C)C)NC(=O)[C@H](CCCCN)NC(=O)[C@H](CCCCN)NC(=O)[C@H](CC(C)C)NC(=O)[C@H](CCSC)NC(=O)[C@@H](NC(=O)[C@H](CCCCN)NC(=O)[C@H](Cc1cccc2ccccc12)NC(=O)[C@H](CC(C)C)NC(=O)[C@H](C)N)[C@@H](C)O)[C@@H](C)O)C(=O)N[C@@H](C)C(=O)N[C@@H](CC(C)C)C(N)=O (H-AL[1Nal]KTMLKKLGTMAL-NH2) | 11.5 µM (≈ 19.7 µg/mL) | 2.8 µM (≈ 4.8 µg/mL) | 5.6 µM (≈ 9.61 µg/mL) | 11.2 µM (≈ 19.2 µg/mL) | 25 µM (≈ 42.9 µg/mL) | 11.2 µM (≈ 19.2 µg/mL) | 2.8 µM (≈ 4.8 µg/mL) | 0.9 µM | 22.5 µM (≈ 38.6 µg/mL) | 22.5 µM (≈ 38.6 µg/mL) | 2.4 µM | 11.2 µM (≈ 19.2 µg/mL) | 75 µM |  | 
2 | CSCC[C@H](NC(=O)[C@@H](NC(=O)CNC(=O)[C@H](CC(C)C)NC(=O)[C@H](CCCCN)NC(=O)[C@H](CCCCN)NC(=O)[C@H](CC(C)C)NC(=O)[C@H](CCSC)NC(=O)[C@@H](NC(=O)[C@H](CCCCN)NC(=O)[C@H](Cc1ccc2ccccc2c1)NC(=O)[C@H](CC(C)C)NC(=O)[C@H](C)N)[C@@H](C)O)[C@@H](C)O)C(=O)N[C@@H](C)C(=O)N[C@@H](CC(C)C)C(N)=O (H-AL[2Nal]KTMLKKLGTMAL-NH2) | 11.5 µM (≈ 19.7 µg/mL) | 2.8 µM (≈ 4.8 µg/mL) | 5.6 µM (≈ 9.61 µg/mL) | 11.2 µM (≈ 19.2 µg/mL) | 25 µM (≈ 42.9 µg/mL) | 11.2 µM (≈ 19.2 µg/mL) | 2.8 µM (≈ 4.8 µg/mL) | 0.9 µM | > 25 µM | 25 µM (≈ 42.9 µg/mL) | 2.5 µM | 5.6 µM (≈ 9.61 µg/mL) | > 100 µM |  | 
3 | CSCC[C@H](NC(=O)[C@@H](NC(=O)CNC(=O)[C@H](CC(C)C)NC(=O)[C@H](CCCCN)NC(=O)[C@H](CCCCN)NC(=O)[C@H](CC(C)C)NC(=O)[C@H](CCSC)NC(=O)[C@@H](NC(=O)[C@H](CCCCN)NC(=O)[C@H](CCc1ccccc1)NC(=O)[C@H](CC(C)C)NC(=O)[C@H](C)N)[C@@H](C)O)[C@@H](C)O)C(=O)N[C@@H](C)C(=O)N[C@@H](CC(C)C)C(N)=O (H-AL[hPhe]KTMLKKLGTMAL-NH2) | 46.8 µM (≈ 78.6 µg/mL) | 11.7 µM (≈ 19.6 µg/mL) | > 46 µM | 46 µM (≈ 77.2 µg/mL) | 23 µM (≈ 38.6 µg/mL) | 5.8 µM (≈ 9.74 µg/mL) | 5.8 µM (≈ 9.74 µg/mL) | 3 µM | > 46 µM | 23 µM (≈ 38.6 µg/mL) | 9.3 µM | 23 µM (≈ 38.6 µg/mL) | > 100 µM |  | 
4 | CSCC[C@H](NC(=O)[C@@H](NC(=O)CNC(=O)[C@H](CC(C)C)NC(=O)[C@H](CCCCN)NC(=O)[C@H](CCCCN)NC(=O)[C@H](CC(C)C)NC(=O)[C@H](CCSC)NC(=O)[C@@H](NC(=O)[C@H](CCCCN)NC(=O)[C@H](Cc1cccc2ccccc12)NC(=O)[C@H](CC(C)C)NC(=O)[C@H](C)NC(=O)[C@@H](N)CCCCN)[C@@H](C)O)[C@@H](C)O)C(=O)N[C@@H](C)C(=O)N[C@@H](CC(C)C)C(N)=O (H-KAL[1Nal]KTMLKKLGTMAL-NH2) | 5.1 µM (≈ 9.4 µg/mL) | 1.2 µM (≈ 2.21 µg/mL) | 2.6 µM (≈ 4.79 µg/mL) | 10.5 µM (≈ 19.4 µg/mL) | 42 µM (≈ 77.4 µg/mL) | 10.5 µM (≈ 19.4 µg/mL) | 1.3 µM (≈ 2.4 µg/mL) | < 0.8 µM | 21 µM (≈ 38.7 µg/mL) | 21 µM (≈ 38.7 µg/mL) | 0.8 µM | 5.2 µM (≈ 9.59 µg/mL) | 80 µM |  | 
5 | H-ALFKTMLKKLGTMAL-NH2 | > 47.1 µM | 23.5 µM | > 46 µM | > 46 µM | > 46 µM | 5.8 µM | 23 µM | 4.5 µM | > 46 µM | > 46 µM | 16.7 µM | 23 µM | > 100 µM |  | 
6 | H-ALHKTMLKKLGTMAL-NH2 | > 44.9 µM | > 44.9 µM | > 45 µM | > 45 µM | > 45 µM | > 45 µM | > 45 µM | > 44.9 µM | > 45 µM | > 45 µM | > 44.9 µM | > 45 µM | > 100 µM |  | 
7 | H-ALLKTMLKKLGTMAL-NH2 | > 47.9 µM | 23.9 µM | > 48 µM | > 48 µM | > 48 µM | 12 µM | 24 µM | 6 µM | > 48 µM | > 48 µM | 12 µM | 24 µM | > 100 µM |  | 
8 | H-ALWKTMLKKLGT-NH2 | > 54 µM | > 54 µM |  |  |  |  |  | 54 µM |  |  | 54 µM |  | > 100 µM | 100 µg/mL and 54.2 µM | 50 µg/mL and 27.1 µM
9 | H-ALWKTMLKKLGTM-NH2 | > 50.6 µM | 50.6 µM |  |  |  |  |  | 22.7 µM |  |  | 50.6 µM |  | > 100 µM | 100 µg/mL and 50.6 µM | 50 µg/mL and 25.3 µM
10 | H-ALWKTMLKKLGTMA-NH2 | > 48.8 µM | 48.8 µM |  |  |  |  |  | 20.5 µM |  |  | 28.3 µM |  | > 100 µM | 100 µg/mL and 48.8 µM | 50 µg/mL and 24.4 µM
11 | H-ALWKTMLKKLGTMAL-NH2 | 11.5 µM | 2.9 µM | > 47 µM | > 47 µM | 23.7 µM | 23.7 µM | 5.7 µM | 1.4 µM | > 47 µM | > 45 µM | 2.7 µM | 5.7 µM | > 100 µM | 50 µg/mL and 22.8 µM | 19 µg/mL and 8.7 µM
12 | H-ALWKTMLKKLGTMALHAGK-NH2 | 35.9 µM | 3.6 µM |  |  |  |  |  | < 1.8 µM |  |  | 10.7 µM |  | > 100 µM | 50 µg/mL and 17.9 µM | 22 µg/mL and 7.9 µM
13 | H-ALWKTMLKKLGTMALHAGKAALGAAADTI-NH2 | 2.7 µM | 2.7 µM |  |  |  |  |  | 2.2 µM |  |  | < 1.5 µM |  | > 100 µM | 25 µg/mL and 6.1 µM | 9.6 µg/mL and 2.3 µM
14 | H-ALYKTMLKKLGTMAL-NH2 | > 46.7 µM | > 46.7 µM | > 45 µM | > 45 µM | > 45 µM | > 45 µM | > 45 µM | > 46.7 µM | > 45 µM | > 45 µM | > 46.7 µM | > 45 µM | > 100 µM |  | 
15 | H-KALWKTMLKKLGTMAL-NH2 | 20.8 µM | 2.6 µM | 5.2 µM | 21 µM | 42 µM | 10.1 µM | 2.6 µM | < 0.8 µM | > 42 µM | 21 µM | 2.7 µM | 21 µM | > 100 µM |  | 
